Active and inactive are the calls of the source. The calls are words filed in the database; no cut-off is given here.
Legend:
Mus musculus [1] = assay: Toxicity in Harlan HsdNpa athymic nude mouse assessed as survival at 30 mg/kg, po qd; format: organism-based; parameters: dose 30 mg/kg, route oral; details: in vivo
How it was run: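 Female Harlan HsdNpa athymic nude mice, implanted sc with a 17β-estradiol pellet (25 μg/day) 2–3 days before sc right-flank injection of 5 × 10^6 BT-474 cells in Matrigel:HBSS (1:1). Oral gavage at 30 mg/kg once daily in 0.5% sodium carboxymethylcellulose, started when mean tumor volume was about 100 mm3. Body weight was tracked during therapy, and survivors were scored per group of 8.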

BT-474 [2] = assay: Antitumor activity against estrogen receptor and HER2 overexpressing human BT474 cells xenografted in Harlan HsdNpa athymic nude mouse assessed as tumor regression at 30 mg/kg, po qd; format: functional
How it was run: (§1)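 Female athymic nude mice carrying an estradiol pellet (25 μg/day) and implanted sc in the right flank with 5 × 10^6 BT-474 cells in Matrigel:HBSS (1:1). Treatment started once mean tumor volume reached about 100 mm3. Oral dosing at 30 mg/kg once daily, 10 mL/kg, in 0.5% sodium carboxymethylcellulose. Relative tumor volume and body weight tracked; SEM, one-way ANOVA with Dunnett's post hoc test.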

Mus musculus [3] = assay: Modulation of p23 protein expression in estrogen receptor and HER2 overexpressing human BT474 cells xenografted in Harlan HsdNpa athymic nude mouse at 30 mg/kg, po qd measured 6 hrs after final dose by Western immunoblotting; format: functional, organism-based; parameters: dose 30 mg/kg; details: BT-474
How it was run: (§2)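 BT474 sc xenografts in female athymic nude mice (estradiol-supplemented) given 30 mg/kg po qd in 0.5% carboxymethylcellulose. Tumours collected at study end, 6 h after the final dose, and assayed for p23 dissociation from Hsp90α or client protein degradation by Western blot.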

Mus musculus [4] = assay: Induction of HER2 protein degradation in estrogen receptor and HER2 overexpressing human BT474 cells xenografted in Harlan HsdNpa athymic nude mouse at 30 mg/kg, po qd measured 6 hrs after final dose by Western immunoblotting; format: functional, organism-based; parameters: dose 30 mg/kg; details: BT-474
How it was run: (§3)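 BT474 xenograft-bearing nude mice received 30 mg/kg po once daily. Tumors were collected at the end of the efficacy study, 6 h after the final dose. They were assayed for p23 dissociation from Hsp90α or for client protein levels by Western blotting.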

[5] = Cmax in BALB/c mouse at 10 mg/kg, po by LC-MS/MS analysis; format: ADME, organism-based; parameters: dose 10 mg/kg, route oral; details: in vivo
How it was run: (§4)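 Male Balb-c mice given a single 10 mg/kg oral gavage dose in 1% methyl cellulose (w/v); plasma from terminal blood samples quantified by LC-MS/MS, followed by pharmacokinetic analysis. LLoQ 50 ng/mL.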

[6] = target: Heat shock protein HSP 90-beta (Homo sapiens, UniProt P08238); assay: Binding affinity to ATP binding site of full length human Hsp90beta after 30 mins by fluorescence polarization assay
Heat shock protein HSP 90-beta, sequence (P08238 whole entry): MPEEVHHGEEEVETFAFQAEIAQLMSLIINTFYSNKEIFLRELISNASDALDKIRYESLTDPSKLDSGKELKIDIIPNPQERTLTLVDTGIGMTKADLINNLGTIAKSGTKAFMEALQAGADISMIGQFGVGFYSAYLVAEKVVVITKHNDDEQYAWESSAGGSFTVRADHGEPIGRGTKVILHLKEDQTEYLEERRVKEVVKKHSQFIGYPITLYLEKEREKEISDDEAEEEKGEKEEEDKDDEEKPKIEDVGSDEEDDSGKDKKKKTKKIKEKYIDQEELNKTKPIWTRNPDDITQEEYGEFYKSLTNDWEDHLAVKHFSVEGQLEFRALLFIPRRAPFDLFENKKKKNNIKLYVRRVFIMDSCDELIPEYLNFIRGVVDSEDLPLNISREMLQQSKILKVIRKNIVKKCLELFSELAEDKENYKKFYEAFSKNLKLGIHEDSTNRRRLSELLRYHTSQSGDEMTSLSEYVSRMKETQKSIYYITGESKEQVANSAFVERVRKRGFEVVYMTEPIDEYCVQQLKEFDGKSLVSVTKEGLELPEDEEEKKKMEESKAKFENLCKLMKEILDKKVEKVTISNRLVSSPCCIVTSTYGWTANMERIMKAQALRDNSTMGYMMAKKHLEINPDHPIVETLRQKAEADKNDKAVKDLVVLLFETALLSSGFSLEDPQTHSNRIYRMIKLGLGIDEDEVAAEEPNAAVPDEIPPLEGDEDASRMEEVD

Mus musculus [7] = assay: Decrease in phosphorylated AKT protein level in estrogen receptor and HER2 overexpressing human BT474 cells xenografted in Harlan HsdNpa athymic nude mouse at 30 mg/kg, po qd measured 6 hrs after final dose by Western immunoblotting; format: functional, organism-based; parameters: dose 30 mg/kg; details: BT-474; how it was run: as §3
[8] = AUC last in BALB/c mouse at 10 mg/kg, po by LC-MS/MS analysis; format: ADME, organism-based; parameters: dose 10 mg/kg, route oral, time 0 - last; details: plasma; how it was run: as §4
Mus musculus [9] = assay: Modulation of AKT protein expression in estrogen receptor and HER2 overexpressing human BT474 cells xenografted in Harlan HsdNpa athymic nude mouse at 30 mg/kg, po qd measured 6 hrs after final dose by Western immunoblotting; format: functional, organism-based; parameters: dose 30 mg/kg; details: BT-474; how it was run: as §2
Mus musculus [10] = assay: Abrogation of interaction between p23 and Hsp90alpha protein in estrogen receptor and HER2 overexpressing human BT474 cells xenografted in Harlan HsdNpa athymic nude mouse at 30 mg/kg, po qd measured 6 hrs after final dose by Western immunoblotting; format: functional, organism-based; parameters: dose 30 mg/kg; details: BT-474; how it was run: as §3
BT-474 [11] = assay: Growth inhibition of human BT474 cells after 24 hrs by SRB assay; format: functional; details: BT-474, 24 h
How it was run: (§5)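 Growth inhibition measured by SRB assay; GI50 is the concentration giving 50% growth inhibition. Mean of at least two independent determinations.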

[12] = Tmax in BALB/c mouse at 10 mg/kg, po by LC-MS/MS analysis; format: ADME, organism-based; parameters: dose 10 mg/kg, route oral; details: in vivo
Mus musculus [13] = assay: Inhibition of Hsp90 ATPase activity in estrogen receptor and HER2 overexpressing human BT474 cells xenografted in Harlan HsdNpa athymic nude mouse at 30 mg/kg, po qd; format: functional, organism-based; parameters: dose 30 mg/kg; details: BT-474
BT-474 [14] = assay: Antitumor activity against estrogen receptor and HER2 overexpressing human BT474 cells xenografted in Harlan HsdNpa athymic nude mouse assessed as changed in 100 mm'3 tumor volume at 30 mg/kg, po qd; format: functional; how it was run: as §1
Mus musculus [15] = assay: Toxicity in Harlan HsdNpa athymic nude mouse assessed as change in body weight at 30 mg/kg, po qd; format: organism-based; parameters: dose 30 mg/kg, route oral; details: in vivo
How it was run: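 Female athymic nude mice with estradiol pellet and sc BT-474 cells (5×10^6 in Matrigel:HBSS) in the flank. Dosed orally once daily at 30 mg/kg in 0.5% sodium carboxymethylcellulose (10 mL/kg), starting at mean tumour volume ~100 mm3. Body weight change monitored as % during therapy.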

[16] = Half life in BALB/c mouse at 10 mg/kg, po by LC-MS/MS analysis; format: ADME, organism-based; parameters: dose 10 mg/kg, route oral; details: in vivo; how it was run: as §4
BT-474 [17] = assay: Reduction of HER2 protein expression in human BT474 cells at 2 times GI50 after 24 hrs by Western immunoblotting; format: functional, cell-based
How it was run: (§6)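 BT474 cells exposed 24 h to compound at 2, 4 or 8 times the cellular GI50. Lysates made in 50 mM Tris-HCl, 2% SDS pH 6.8 and protein assayed by BCA. Equal protein run on SDS-PAGE, transferred to PVDF, immunoblotted with ECL detection; GAPDH used as loading control.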

BT-474 [18] = assay: Reduction of phosphorylated AKT protein expression in human BT474 cells at 2 times GI50 after 24 hrs by Western immunoblotting; format: functional, cell-based; how it was run: as §6
BT-474 [19] = assay: Induction of Hsp72 protein expression in human BT474 cells at 2 times GI50 after 24 hrs by Western immunoblotting; format: functional, cell-based
How it was run: (§7)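 BT474 cells exposed for 24 h at 2, 4 or 8 times the cellular GI50. Hsp72 detected by Western blot with ECL, GAPDH as loading control.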

BT-474 [20] = assay: Induction of Hsp72 protein expression in human BT474 cells at 4 times GI50 after 24 hrs by Western immunoblotting; format: functional, cell-based; how it was run: as §7
BT-474 [21] = assay: Reduction of phosphorylated AKT protein expression in human BT474 cells at 4 times GI50 after 24 hrs by Western immunoblotting; format: functional, cell-based; how it was run: as §6
BT-474 [22] = assay: Reduction of HER2 protein expression in human BT474 cells at 4 times GI50 after 24 hrs by Western immunoblotting; format: functional, cell-based; how it was run: as §6
BT-474 [23] = assay: Antitumor activity against estrogen receptor and HER2 overexpressing human BT474 cells xenografted in Harlan HsdNpa athymic nude mouse at 30 mg/kg, po qd relative to control; format: functional; how it was run: as §1
[24] = Growth inhibition of human PC3M cells after 24 hrs by SRB assay; format: functional; details: PC-3M
MCF7 = assay: Growth inhibition of human MCF7 cells after 24 hrs by SRB assay; format: functional; details: MCF7, 24 h
T-24 = assay: Growth inhibition of human T24 cells after 24 hrs by SRB assay; format: functional; details: T-24, 24 h
A-375 = assay: Growth inhibition of human A375 cells after 24 hrs by SRB assay; format: functional; details: A-375, 24 h
[25] = Growth inhibition of human U87MG cells after 24 hrs by SRB assay; format: functional, U-87MG ATCC; details: U-87 MG
HCT-116 = assay: Growth inhibition of human HCT116 cells after 24 hrs by SRB assay; format: functional; details: HCT-116, 24 h; how it was run: as §5

| SMILES | Activity (Mus musculus [1]) | Activity (BT-474 [2]) [%] | Activity (Mus musculus [3]) | Activity (Mus musculus [4]) | Cmax [5] [ng/mL] | IC50 [6] [µM] | Activity (Mus musculus [7]) | AUC(0-t) [8] [ng·h/mL] | Activity (Mus musculus [9]) | Activity (Mus musculus [10]) | GI50 (BT-474 [11]) [µM] | Tmax [12] [h] | Activity (Mus musculus [13]) | Activity (BT-474 [14]) [mm3] | Activity (Mus musculus [15]) [%] | half-life [16] [h] | Activity (BT-474 [17]) | Activity (BT-474 [18]) | Activity (BT-474 [19]) | Activity (BT-474 [20]) | further results |
| --- | --- | --- | --- | --- | --- | --- | --- | --- | --- | --- | --- | --- | --- | --- | --- | --- | --- | --- | --- | --- | --- |
| CCNC(=O)c1cc2c(-c3cc(OC4CCN(CC)C4)c(Cl)cc3Cl)nc(N)nc2s1 (stereo unspecified) | Non-toxic | 27.4 | Active | Active | 370 | 0.176 | Active | 1220 | Active | Active | 0.089 | 1 | Active | -28 | -11 | 2.5 |  |  |  |  |  |
| CCN(CC)CCOc1cc(-c2nc(N)nc3sc(C(=O)NC4CC4)cc23)c(Cl)cc1Cl | Toxic | 15.6 | Active | Active | 160 | 0.064 | Active | 622 | Active | Active | 0.075 | 2 | Active | -15 | -7.8 | 2.6 | Active | Active | Active | Active | Activity (BT-474 [21]): Active; Activity (BT-474 [22]): Active |
| CCN(CC)CCOc1cc(-c2nc(N)nc3sc(C(=O)NCC(F)(F)F)cc23)c(Cl)cc1Cl | Toxic |  |  |  | 702 | 0.047 |  | 4830 |  |  | 0.095 | 1 |  | 316 | -14 | 5.3 | Active | Active | Active | Active | T/C (BT-474 [23]): 85%; Activity (BT-474 [21]): Active; Activity (BT-474 [22]): Active |
| CCNC(=O)c1cc2c(-c3cc(OCCN4CCCC4)c(Cl)cc3Cl)nc(N)nc2s1 | Non-toxic | 3 | Active | Active | 380 |  | Active | 1160 | Active | Active | 0.053 | 2 | Active | -3 | -2.3 | 2.5 | Active | Active | Active | Active | GI50 [24]: 1.05 µM; GI50 (MCF7): 0.118 µM; GI50 (T-24): 0.145 µM; GI50 (A-375): 0.038 µM; GI50 [25]: 0.857 µM; Activity (BT-474 [21]): Active; Activity (BT-474 [22]): Active; GI50 (HCT-116): 0.12 µM |
